# Assay results: article PMC11843339 (ACS Bio & Med Chem Au, 2024)
# Where two headings read alike, the source gives them in different places.
# Assays:
# SaOS-2 = experiment: MTT cytotoxicity assay, SaOS-2 cells; type: cell-based, human; conditions: read-out: cytotoxic activity IC50
# How it was run: (§1)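 Human osteosarcoma cells (from ATCC) were seeded at 5 × 10^3 per well and left to attach overnight at 37 °C, 5% CO2. They were then exposed to test compound for 72 h. Medium was replaced with 0.5 mg/mL MTT in culture medium for 2 h at 37 °C, and formazan was dissolved in DMSO. OD was read at 570 nm, survival was calculated as % of untreated control OD, and runs were done in triplicate.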
# [1] = system: osteosarcoma cancer cell lines (MNNG/HOS, U2OS, 143B, SaOS-2); experiment: MTT cytotoxicity, summary over osteosarcoma cell lines; type: cell-based, human; conditions: for IC50: Homo sapiens, 72 h, read-out: IC50 range against all OS cell lines
# How it was run: as §1
# 143B = experiment: MTT cytotoxicity assay, 143B cells; type: cell-based, human; conditions: 72 h, read-out: cytotoxic activity IC50
# How it was run: as §1
# MNNG/HOS = experiment: MTT cytotoxicity assay, MNNG/HOS cells; type: cell-based, human; conditions: 72 h, read-out: cytotoxic activity IC50
# How it was run: as §1
# U2OS = experiment: MTT cytotoxicity assay, U2OS cells; type: cell-based, human; conditions: 72 h, read-out: cytotoxic activity IC50
# How it was run: as §1
# [2] = MTT cell viability, normal osteoblast cells hFOB 1.19; type: cell-based, human; conditions: human, hFOB 1.19 normal osteoblast cells
# How it was run: (§2)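 Normal human osteoblasts (hFOB 1.19, from ATCC) were exposed to test compound at 0.1, 1.0, 10.0 and 100.0 μM for 72 h. Viability was read by MTT: 0.5 mg/mL for 2 h at 37 °C, DMSO solubilisation, OD at 570 nm. Values are expressed relative to untreated control set at 100%, as mean ± SD (n = 3).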
# human IMPDH1 = human IMPDH1 (Homo sapiens, UniProt P20839); experiment: IMPDH1 inhibitory assay; type: biochemical
# hFOB 1.19 = experiment: MTT cell viability, normal osteoblast cells hFOB 1.19; type: cell-based, human; conditions: at the tested concentrations (0.1-100 μM), in words
# How it was run: as §2
# human IMPDH2 = human IMPDH2 (Homo sapiens, UniProt P12268); experiment: IMPDH2 inhibitory assay; type: biochemical
# Chain of human IMPDH1 (P20839 whole entry): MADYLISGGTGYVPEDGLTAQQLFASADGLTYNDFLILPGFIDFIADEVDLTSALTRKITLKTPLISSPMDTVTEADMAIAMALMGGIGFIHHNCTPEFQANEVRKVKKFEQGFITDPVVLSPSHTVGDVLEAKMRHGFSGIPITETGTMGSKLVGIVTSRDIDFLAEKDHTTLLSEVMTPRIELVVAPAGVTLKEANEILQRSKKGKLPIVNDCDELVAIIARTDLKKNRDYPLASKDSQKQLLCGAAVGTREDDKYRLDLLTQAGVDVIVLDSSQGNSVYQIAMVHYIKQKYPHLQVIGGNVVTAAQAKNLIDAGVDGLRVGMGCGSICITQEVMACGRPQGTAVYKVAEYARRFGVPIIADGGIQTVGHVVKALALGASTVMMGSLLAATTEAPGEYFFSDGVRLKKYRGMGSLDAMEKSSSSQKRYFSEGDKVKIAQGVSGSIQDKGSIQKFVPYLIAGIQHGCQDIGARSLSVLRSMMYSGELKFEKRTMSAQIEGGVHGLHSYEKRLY
Compound,"IC50 (SaOS-2; Homo sapiens, SAOS-2, 72 h) [µM]",IC50 [1] [µM],"IC50 (143B; Homo sapiens, 143B) [µM]","IC50 (MNNG/HOS; Homo sapiens, HOS) [nM]","IC50 (U2OS; Homo sapiens, U2OS) [nM]",other results
"COc1c(C)c2c(c(O[Si](c3ccccc3)(c3ccccc3)C(C)(C)C)c1C/C=C(\C)CCC(=O)O[Si](c1ccccc1)(c1ccccc1)C(C)(C)C)C(=O)OC2 [Compound 2b, tert-Butyldiphenylsilyl (E)-6-(4-((tert-Butyldiphenylsilyl)oxy)-6-methoxy-7-methyl-3-oxo-1,3-dihydroisobenzofuran-5-yl)-4-methylhex-4-enoate]",5.8 ± 1.15,1.18 to 5.85,5.85 ± 0.54,1180 ± 740,2520 ± 960,
"COc1c(C)c2c(c(O)c1C/C=C(\C)CCC(=O)OCCc1ccc(F)cc1)C(=O)OC2 [Compound 6b, 4-Fluorophenethyl (E)-6-(4-Hydroxy-6-methoxy-7-methyl-3-oxo-1,3-dihydroisobenzofuran-5-yl)-4-methylhex-4-enoate]",5.75 ± 1.06,,2 ± 0.14,,7000 ± 2120,
"COc1ccc(CCOC(=O)CC/C(C)=C/Cc2c(OC)c(C)c3c(c2O[Si](c2ccccc2)(c2ccccc2)C(C)(C)C)C(=O)OC3)cc1 [Compound 5c, 4-Methoxyphenethyl (E)-6-(4-((tert-Butyldiphenylsilyl)oxy)-6-methoxy-7-methyl-3-oxo-1,3-dihydroisobenzofuran-5-yl)-4-methylhex-4-enoate]",39.5 ± 0.71,,14.5 ± 4.95,43500 ± 2120,10200 ± 1060,
"COc1c(C)c2c(c(O[Si](c3ccccc3)(c3ccccc3)C(C)(C)C)c1C/C=C(\C)CCC(=O)ON1C(=O)c3ccccc3C1=O)C(=O)OC2 [Compound 5a, 1,3-Dioxoisoindolin-2-yl (E)-6-(4-((tert-Butyldiphenylsilyl)oxy)-6-methoxy-7-methyl-3-oxo-1,3-dihydroisobenzofuran-5-yl)-4-methylhex-4-enoate]",12,,31 ± 1.41,19500 ± 3540,10200 ± 3890,
"COc1c(C)c2c(c(O)c1C/C=C(\C)CCC(=O)OC(c1ccccc1)(c1ccccc1)c1ccccc1)C(=O)OC2 [Compound 2e, Trityl (E)-6-(4-Hydroxy-6-methoxy-7-methyl-3-oxo-1,3-dihydroisobenzofuran-5-yl)-4-methylhex-4-enoate]",4.83 ± 0.5,0.68 to 5.13,5.13 ± 1.1,680 ± 110,980 ± 35,
"COc1c(C)c2c(c(O)c1C/C=C(\C)CCC(=O)ON1C(=O)c3ccccc3C1=O)C(=O)OC2 [Compound 6a, 1,3-Dioxoisoindolin-2-yl (E)-6-(4-Hydroxy-6-methoxy-7-methyl-3-oxo-1,3-dihydroisobenzofuran-5-yl)-4-methylhex-4-enoate]",6.9,,4.85 ± 1.48,,1380 ± 600,
"COc1c(C)c2c(c(O)c1C/C=C(\C)CCC(=O)O)C(=O)OC2 [MPA 1, Mycophenolic acid, reference compound]",4 ± 0.28,0.64 to 4,1.55 ± 0.49,640 ± 80,680 ± 40,"viability at 72 h, 0.1 µM [2]: 74.3 ± 4.24%; viability at 72 h, 1 µM [2]: 20.1 ± 1.41%; viability at 72 h, 10 µM [2]: 7.13 ± 0.67%; viability at 72 h, 100 µM [2]: 3.38 ± 3.4%; Ki (human IMPDH1): 136 nM"
"COc1c(C)c2c(c(O)c1C/C=C(\C)CCC(=O)O[Si](c1ccccc1)(c1ccccc1)C(C)(C)C)C(=O)OC2 [Compound 4b, tert-Butyldiphenylsilyl (E)-6-(4-Hydroxy-6-methoxy-7-methyl-3-oxo-1,3-dihydroisobenzofuran-5-yl)-4-methylhex-4-enoate]",1.85 ± 0.35,,6.8 ± 1.41,13000 ± 4240,1850 ± 70,
"COc1c(C)c2c(c(O[Si](C)(C)C(C)(C)C)c1C/C=C(\C)CCC(=O)O)C(=O)OC2 [Compound 3a, (E)-6-(4-((tert-Butyldimethylsilyl)oxy)-6-methoxy-7-methyl-3-oxo-1,3-dihydroisobenzofuran-5-yl)-4-methylhex-4-enoic acid]",4.55 ± 2.6,,3.9 ± 0.76,860 ± 200,2310 ± 1260,
"COc1c(C)c2c(c(O[Si](C(C)C)(C(C)C)C(C)C)c1C/C=C(\C)CCC(=O)O[Si](C(C)C)(C(C)C)C(C)C)C(=O)OC2 [Compound 2c, Triisopropylsilyl (E)-6-(6-Methoxy-7-methyl-3-oxo-4-((triisopropylsilyl)oxy)-1,3-dihydroisobenzofuran-5-yl)-4-methylhex-4-enoate]",17.4 ± 9.03,6.82 to 63.9,63.1 ± 3.2,6820 ± 3510,24430 ± 40,
"COc1ccc(CCOC(=O)CC/C(C)=C/Cc2c(O)c3c(c(C)c2OC)COC3=O)cc1 [Compound 6c, 4-Methoxyphenethyl (E)-6-(4-Hydroxy-6-methoxy-7-methyl-3-oxo-1,3-dihydroisobenzofuran-5-yl)-4-methylhex-4-enoate]",9 ± 1.41,,2.6 ± 0.28,38000 ± 11300,7350 ± 1630,
"(E)-6-(4-((tert-Butyldimethylsilyl)oxy)-6-methoxy-7-methyl-3-oxo-1,3-dihydroisobenzofuran-5-yl)-4-methylhex-4-enoic acid [Compound 3b]",,,,,,"IC50 (SaOS-2; SaOS cells, MTT, 72 h): 4.58 ± 1.05 µM; IC50 (143B; 143B cells, MTT): 4.74 ± 0.76 µM; IC50 (MNNG/HOS; MNNG cells, MTT): 1150 ± 350 nM; IC50 (U2OS; U2OS cells, MTT): 2960 ± 2320 nM"
"COc1c(C)c2c(c(O)c1C/C=C(\C)CCC(=O)O[Si](c1ccccc1)(c1ccccc1)c1ccccc1)C(=O)OC2 [Compound 2d, Triphenylsilyl (E)-6-(4-Hydroxy-6-methoxy-7-methyl-3-oxo-1,3-dihydroisobenzofuran-5-yl)-4-methylhex-4-enoate]",2.27 ± 0.68,0.64 to 2.27,1.65 ± 0.26,640 ± 150,1010 ± 400,"fold more potent than carbon compound 2e ([1]; 143B and SaOS cell lines, versus 2e): 2 to 3 fold; cytotoxicity to human normal osteoblast cells (hFOB 1.19) (hFOB 1.19): low cytotoxicity; viability at 72 h, 0.1 µM [2]: 93.9 ± 1.01%; viability at 72 h, 1 µM [2]: 92 ± 1.78%; viability at 72 h, 10 µM [2]: 84.5 ± 2.95%; viability at 72 h, 100 µM [2]: 73.3 ± 1.39%; Ki (human IMPDH2): 1800 nM; Ki (human IMPDH1; read-out: Ki,app (apparent tight-binding inhibition constant), IMPDH1, IMP 100 μM, NAD+ 200 μM, NO = No inhibition observed): > 100000 nM"
"COc1c(C)c2c(c(O)c1C/C=C(\C)CCC(=O)O[Si](C(C)C)(C(C)C)C(C)C)C(=O)OC2 [Compound 4c, Triisopropylsilyl (E)-6-(4-Hydroxy-6-methoxy-7-methyl-3-oxo-1,3-dihydroisobenzofuran-5-yl)-4-methylhex-4-enoate]",5.5 ± 1.51,,35 ± 9.9,5700 ± 710,920,
"COc1c(C)c2c(c(O[Si](C)(C)C(C)(C)C)c1C/C=C(\C)CCC(=O)O[Si](C)(C)C(C)(C)C)C(=O)OC2 [Compound 2a, tert-Butyldimethylsilyl (E)-6-(4-((tert-Butyldimethylsilyl)oxy)-6-methoxy-7-methyl-3-oxo-1,3-dihydroisobenzofuran-5-yl)-4-methylhex-4-enoate]",5.43 ± 2.87,1.36 to 5.43,4.12 ± 0.28,1360 ± 760,3800 ± 880,
"COc1c(C)c2c(c(O[Si](C(C)C)(C(C)C)C(C)C)c1C/C=C(\C)CCC(=O)O)C(=O)OC2 [Compound 3c, (E)-6-(6-Methoxy-7-methyl-3-oxo-4-((triisopropylsilyl)oxy)-1,3-dihydroisobenzofuran-5-yl)-4-methylhex-4-enoic acid]",5.44 ± 0.82,,6.31 ± 0.4,2680 ± 1020,3750 ± 1060,
